Laboratory results: ChEMBL document CHEMBL4364248, “Discovery of 1,2,4-oxadiazole-Containing hydroxamic acid derivatives as histone deacetylase inhibitors potential application in cancer therapy” (Eur J Med Chem, 2019)
Active and inactive are the calls of the source. No cut-off for these calls is given here.

How the values were obtained:
[1] = system: JeKo-1; assay: Cell cycle arrest in human JeKo1 cells assessed as accumulation at S phase at 100 nM after 24 hrs by propidium iodide staining based flow cytometric analysis (reference value: 26.13 %); assay type: functional
[2] = system: JeKo-1; assay: Cell cycle arrest in human JeKo1 cells assessed as accumulation at G2/M phase at 100 nM after 24 hrs by propidium iodide staining based flow cytometric analysis (reference value: 10.71 %); assay type: functional
[3] = system: JeKo-1; assay: Cell cycle arrest in human JeKo1 cells assessed as accumulation at G2/M phase at 10 nM after 24 hrs by propidium iodide staining based flow cytometric analysis (reference value: 10.71 %); assay type: functional
[4] = Oral bioavailability in Sprague-Dawley rat at 5 mg/kg measured upto 24 hrs by LC-MS/MS analysis; assay type: ADME, organism-based; conditions: in vivo
Outline: (§1)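 SD rats (200-250 g), six per time point, given 5 mg/kg as a tail-vein bolus or orally. Blood was taken by cardiac puncture before dosing and at 5, 15, 30, 45 min and 1, 2, 4, 6, 8, 10, 12 and 24 h. Plasma was spun at 4000 g for 15 min at 4 °C and stored at -80 °C. Analysis was LC-MS/MS with multiple-reaction monitoring, followed by noncompartmental analysis.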

[5] = molecular target: Histone deacetylase 11 (Homo sapiens, UniProt Q96DB2); assay: Inhibition of recombinant full length human HDAC11 expressed in baculovirus infected Sf9 cells using Ac-peptide-AMC as substrate after 1 hr by fluorescence assay
Histone deacetylase 11, sequence (Q96DB2 whole entry): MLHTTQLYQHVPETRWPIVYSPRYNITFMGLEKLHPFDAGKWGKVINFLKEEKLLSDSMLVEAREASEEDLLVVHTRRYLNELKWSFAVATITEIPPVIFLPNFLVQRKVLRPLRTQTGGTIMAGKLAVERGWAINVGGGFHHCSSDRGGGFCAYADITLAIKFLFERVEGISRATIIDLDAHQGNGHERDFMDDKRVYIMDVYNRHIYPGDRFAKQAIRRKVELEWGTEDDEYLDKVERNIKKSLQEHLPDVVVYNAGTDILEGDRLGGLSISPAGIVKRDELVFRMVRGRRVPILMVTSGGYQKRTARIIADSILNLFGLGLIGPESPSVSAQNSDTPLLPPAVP

[6] = molecular target: T1, Protein deacetylase HDAC6 (Homo sapiens) (UniProt Q9UBN7); assay: Inhibition of HDAC6 in human MM1S cells assessed as increase in alpha tubulin acetylation after 6 hrs by Western blot analysis; assay type: cell-based
T1 sequence (whole entry): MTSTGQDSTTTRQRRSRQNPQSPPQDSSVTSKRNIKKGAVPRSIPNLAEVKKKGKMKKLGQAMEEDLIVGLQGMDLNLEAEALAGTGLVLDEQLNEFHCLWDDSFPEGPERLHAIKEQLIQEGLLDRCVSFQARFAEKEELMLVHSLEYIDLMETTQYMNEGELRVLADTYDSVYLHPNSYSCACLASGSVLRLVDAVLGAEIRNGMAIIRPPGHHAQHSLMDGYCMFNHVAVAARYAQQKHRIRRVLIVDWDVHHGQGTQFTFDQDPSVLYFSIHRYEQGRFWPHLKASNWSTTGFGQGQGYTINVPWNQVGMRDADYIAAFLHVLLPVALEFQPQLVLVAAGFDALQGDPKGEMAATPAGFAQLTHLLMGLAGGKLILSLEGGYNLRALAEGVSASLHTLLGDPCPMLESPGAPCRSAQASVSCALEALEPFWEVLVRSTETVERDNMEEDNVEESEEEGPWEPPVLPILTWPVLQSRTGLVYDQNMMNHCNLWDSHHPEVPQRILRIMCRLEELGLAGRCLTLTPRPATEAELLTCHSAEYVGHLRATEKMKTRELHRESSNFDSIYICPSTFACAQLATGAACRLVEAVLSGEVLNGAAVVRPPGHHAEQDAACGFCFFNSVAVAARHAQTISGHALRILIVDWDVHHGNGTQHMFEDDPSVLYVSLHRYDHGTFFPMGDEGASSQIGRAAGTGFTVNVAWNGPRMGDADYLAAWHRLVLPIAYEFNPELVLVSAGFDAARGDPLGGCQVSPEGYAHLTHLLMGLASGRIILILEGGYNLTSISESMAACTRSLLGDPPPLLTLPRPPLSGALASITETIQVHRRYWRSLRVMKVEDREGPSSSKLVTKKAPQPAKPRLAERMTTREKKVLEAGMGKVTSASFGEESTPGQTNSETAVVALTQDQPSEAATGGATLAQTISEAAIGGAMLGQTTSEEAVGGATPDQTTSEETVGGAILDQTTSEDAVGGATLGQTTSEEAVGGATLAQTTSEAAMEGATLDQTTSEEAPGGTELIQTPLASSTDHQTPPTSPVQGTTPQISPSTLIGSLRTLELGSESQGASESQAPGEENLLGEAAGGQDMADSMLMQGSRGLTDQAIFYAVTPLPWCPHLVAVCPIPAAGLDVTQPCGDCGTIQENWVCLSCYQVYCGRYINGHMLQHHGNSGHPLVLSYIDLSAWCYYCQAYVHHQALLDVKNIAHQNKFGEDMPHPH

[7] = system: JeKo-1; assay: Cell cycle arrest in human JeKo1 cells assessed as accumulation at G1 phase at 10 nM after 24 hrs by propidium iodide staining based flow cytometric analysis (reference value: 63.16 %); assay type: functional
[8] = system: JeKo-1; assay: Induction of apoptosis in human JeKo1 cells assessed as necrotic cells at 1000 nM after 48 hrs by annexin V-FITC/propidium iodide staining-based flow cytometric method (reference value: 2.03 %); assay type: functional
Outline: (§2)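 Jeko-1 cells were grown in RPMI-1640 with 10% FBS at 37 °C under 5% CO2. They were exposed to 0, 10, 100 or 1000 nM for 48 h, then apoptosis induction was analysed.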

[9] = system: Raji; assay: Antiproliferative activity against human Raji cells after 72 hrs by MTT assay; assay type: functional, cell-based
[10] = Cmax in Sprague-Dawley rat at 5 mg/kg, iv measured upto 24 hrs by LC-MS/MS analysis; assay type: ADME, organism-based; parameters: dose 5 mg/kg, route intravenous; conditions: in vivo; outline: as §1
[11] = molecular target: Histone deacetylase 1 (Homo sapiens, UniProt Q13547); assay: Inhibition of recombinant full length HDAC1 (unknown origin) using Ac-peptide-AMC as substrate after 1 hr by fluorescence assay
Histone deacetylase 1, sequence (Q13547 whole entry): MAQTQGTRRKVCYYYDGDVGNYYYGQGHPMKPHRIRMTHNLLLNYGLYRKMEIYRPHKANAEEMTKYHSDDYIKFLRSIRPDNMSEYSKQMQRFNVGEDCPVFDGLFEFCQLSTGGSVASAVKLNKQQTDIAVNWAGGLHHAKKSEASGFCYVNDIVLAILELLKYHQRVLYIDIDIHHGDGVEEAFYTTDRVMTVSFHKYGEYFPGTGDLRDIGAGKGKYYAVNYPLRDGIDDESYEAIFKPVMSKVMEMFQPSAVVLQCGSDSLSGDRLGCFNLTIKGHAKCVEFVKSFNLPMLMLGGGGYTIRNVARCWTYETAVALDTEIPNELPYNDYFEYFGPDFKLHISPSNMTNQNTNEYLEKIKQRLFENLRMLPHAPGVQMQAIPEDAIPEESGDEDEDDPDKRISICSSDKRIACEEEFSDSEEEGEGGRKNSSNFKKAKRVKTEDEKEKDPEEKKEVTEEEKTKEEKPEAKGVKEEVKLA

[12] = system: JeKo-1; assay: Induction of apoptosis in human JeKo1 cells assessed as viable cells at 100 nM after 48 hrs by annexin V-FITC/propidium iodide staining-based flow cytometric method (reference value: 91.6 %); assay type: functional; conditions: JeKo-1, 48 h, read-out: Activity; outline: as §2
[13] = Antiproliferative activity against human ARD cells after 72 hrs by MTT assay; assay type: functional, cell-based
[14] = Toxicity in NOD/SCID mouse xenografted with human Daudi cells at 10 mg/kg, iv treated on day 1,3 and 5 per week and measured for every 2 days; assay type: organism-based; conditions: in vivo, 48 h
Outline: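 Female NOD/SCID mice (5–6 weeks) bearing s.c. Daudi xenografts, six per group. Dosing was 10 mg/kg i.v. or 20 mg/kg p.o. in 8% HP-β-CD on days 1, 3 and 5 weekly. Behaviour was observed, and organ tissues were collected at sacrifice for H&E staining.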

[15] = system: JeKo-1; assay: Induction of apoptosis in human JeKo1 cells assessed as necrotic cells at 100 nM after 48 hrs by annexin V-FITC/propidium iodide staining-based flow cytometric method (reference value: 2.03 %); assay type: functional; outline: as §2
[16] = system: Daudi; assay: Antitumour activity against human Daudi cells xenografted in NOD/SCID mouse assessed as DNA damage at 20 mg/kg, po treated on day 1,3 and 5 per week; assay type: functional, organism-based
Outline: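 Daudi s.c. xenografts in female NOD/SCID mice (5–6 weeks) were randomized six per group at 100–200 mm3. Dosing was 10 mg/kg i.v. or 20 mg/kg p.o. in 8% HP-β-CD on days 1, 3 and 5 weekly. Tumors were collected at study end for immunohistochemistry, with comparison to the control group.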

[17] = system: JeKo-1; assay: Induction of apoptosis in human JeKo1 cells assessed as viable cells at 10 nM after 48 hrs by annexin V-FITC/propidium iodide staining-based flow cytometric method (reference value: 91.6 %); assay type: functional; conditions: JeKo-1, 48 h, read-out: Activity; outline: as §2

## Cc1ccc(CN2CCC(c3noc(CN(C)c4ncc(C(=O)NO)cn4)n3)CC2)cc1
[1]
  Activity: 8.5%
[2]
  Activity: 10.77%
[3]
  Activity: 9.1%
[4]
  bioavailability: 53.5%
[5]
  IC50: > 10 µM
[6]
  inhibition: Dose-dependent effect
[7]
  Activity: 66.88%
[8]
  Activity: 0.096%
[9]
  IC50: 0.0121 µM
[10]
  Cmax: 0.955 µg/mL
[11]
  IC50: 0.0018 µM
[12]
  viability at 0.1 µM: 54.3%
[13]
  IC50: 0.0449 µM
[14]
  Activity: Non-Toxic
[15]
  Activity: 0.061%
[16]
  Activity: Active
[17]
  viability at 0.01 µM: 91.8%
